ChEMBL document CHEMBL3045617, “Synthesis and antiviral activities of cyanoacrylate derivatives containing an alpha-aminophosphonate moiety” (J Agric Food Chem, 2008)
In brackets after ≈: the same amount, converted by molar mass.

Legend:
Tobacco mosaic virus [1] = test: Antiviral activity against Tobacco mosaic virus (TMV) pre-treated with 500 ug/mL compound for 30 min followed by inoculation on left side of Nicotiana tabacum leaves assessed as virus inactivation effect measured 3 to 4 days post viral infection; format: functional
Summary of the method: (§1)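 Purified TMV is mixed with an equal volume of compound solution for 30 min. The mixture is rub-inoculated on the left half of N. tabacum leaves, and a solvent–virus mixture on the right half serves as control. Local lesions are recorded 3-4 days after inoculation. Inhibition % = (control − treated average lesions)/control × 100. Three repetitions. EC50 is derived from tests at several concentrations.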

Tobacco mosaic virus [2] = test: Antiviral activity against Tobacco mosaic virus (TMV) pre-treated with 250 ug/mL compound for 30 min followed by inoculation on left side of Nicotiana tabacum leaves assessed as virus inactivation effect measured 3 to 4 days post viral infection; format: functional; summary of the method: as §1
Tobacco mosaic virus [3] = test: Antiviral activity against Tobacco mosaic virus (TMV) inoculated on 500 ug/mL compound smeared Nicotiana tabacum leaves assessed as protective effect against viral infection measured 3 to 4 days post viral infection; format: functional
Summary of the method: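 Half-leaf assay on same-age N. tabacum leaves. The compound solution is applied to the left half and solvent to the right half as control. After 12 h, leaves dusted with silicon carbide are brush-inoculated with purified TMV (6 × 10^-3 mg/mL) and then rinsed with water. Local lesions are counted 3-4 days later. Inhibition % = (control lesions − treated lesions)/control lesions × 100. Three repetitions.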

Tobacco mosaic virus [4] = test: Antiviral activity against Tobacco mosaic virus (TMV) pre-treated with 125 ug/mL compound for 30 min followed by inoculation on left side of Nicotiana tabacum leaves assessed as virus inactivation effect measured 3 to 4 days post viral infection; format: functional; summary of the method: as §1
Tobacco mosaic virus [5] = test: Antiviral activity against Tobacco mosaic virus (TMV) pre-treated with compound for 30 min followed by inoculation on left side of Nicotiana tabacum leaves assessed as virus inactivation effect measured 3 to 4 days post viral infection; format: functional, organism-based; summary of the method: as §1
Tobacco mosaic virus [6] = test: Antiviral activity against Tobacco mosaic virus (TMV) inoculated on whole Nicotiana tabacum leaves followed by smearing with 500 ug/mL compound solution on left side of leaves assessed as viral infection curative effect measured 3 to 4 days post viral infection; format: functional
Summary of the method: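 Whole same-age N. tabacum leaves are brush-inoculated with purified TMV (6 × 10^-3 mg/mL), washed with water and dried. The compound solution is then applied to the left half and solvent to the right half as control. Local lesions are counted 3-4 days after inoculation. Inhibition % is calculated from average lesion counts, control versus treated. Three repetitions.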

Tobacco mosaic virus [7] = test: Antiviral activity against Tobacco mosaic virus (TMV) pre-treated with 62.5 ug/mL compound for 30 min followed by inoculation on left side of Nicotiana tabacum leaves assessed as virus inactivation effect measured 3 to 4 days post viral infection; format: functional; summary of the method: as §1
Tobacco mosaic virus [8] = test: Antiviral activity against Tobacco mosaic virus (TMV) pre-treated with 30.7 ug/mL compound for 30 min followed by inoculation on left side of Nicotiana tabacum leaves assessed as virus inactivation effect measured 3 to 4 days post viral infection; format: functional; summary of the method: as §1

| SMILES | Activity (Tobacco mosaic virus [1]) [%] | Activity (Tobacco mosaic virus [2]) [%] | Activity (Tobacco mosaic virus [3]) [%] | Activity (Tobacco mosaic virus [4]) [%] | EC50 (Tobacco mosaic virus [5]) [µg/mL] | Activity (Tobacco mosaic virus [6]) [%] | Activity (Tobacco mosaic virus [7]) [%] | Activity (Tobacco mosaic virus [8]) [%] |
| --- | --- | --- | --- | --- | --- | --- | --- | --- |
| CNCC(=O)N[C@@H](CO)C(=O)N[C@H]1[C@H](O)[C@@H](O)[C@H](n2ccc(N)nc2=O)O[C@@H]1C(N)=O [NINGNANMYCIN] | 99.5 | 80 | 59.9 | 70 | 50.9 (≈ 115 µM) | 55.8 | 60.1 | 42.1 |
| CCCOP(=O)(OCCC)C(N/C(SC)=C(/C#N)C(=O)OCC)c1ccccc1 (stereo not given) | 71 | 50.1 | 41.6 | 47.9 | 159 (≈ 361 µM) | 50.5 | 33.1 | 20.9 |
| CCOCCOC(=O)/C(C#N)=C(\NC(c1ccccc1F)P(=O)(OCC)OCC)SC (stereo not given) | 70 | 48.8 | 48.3 | 44.2 | 167 (≈ 353 µM) | 52.7 | 34.4 | 20.8 |
| CCCCOP(=O)(OCCCC)C(N/C(SC)=C(/C#N)C(=O)OCC)c1ccccc1 (stereo not given) | 84 | 65.7 | 56.5 | 51.6 | 62.6 (≈ 134 µM) | 55.8 | 48.5 | 42.6 |
| CCCOP(=O)(OCCC)C(N/C(SC)=C(/C#N)C(=O)NCc1ccccc1)c1ccccc1 (stereo not given) | 50 | – | 42.4 | – | – | 53.8 | – | – |
| CCOP(=O)(OCC)C(N/C(SC)=C(/C#N)C(=O)NCc1ccccc1)c1ccccc1 (stereo not given) | 51.9 | – | 55.1 | – | – | 55 | – | – |
| CCCCOP(=O)(OCCCC)C(N/C(SC)=C(/C#N)C(=O)OC)c1ccccc1 (stereo not given) | 92.8 | 70.2 | 55.9 | 66.9 | 55.5 (≈ 122 µM) | 60.2 | 53.7 | 37.6 |
| CCOC(=O)/C(C#N)=C(\NC(c1ccccc1F)P(=O)(OCC)OCC)SC (stereo not given) | 74.1 | 64.1 | 48.3 | 50.1 | 118 (≈ 275 µM) | 50.7 | 39.1 | 30.7 |
| CCCCOP(=O)(OCCCC)C(N/C(SC)=C(/C#N)C(=O)NCc1ccccc1)c1ccccc1 (stereo not given) | 11 | – | 45 | – | – | 28.4 | – | – |
| CCCCOP(=O)(OCCCC)C(N/C(SC)=C(/C#N)C(N)=O)c1ccccc1 (stereo not given) | 9.6 | – | 40.2 | – | – | 25.4 | – | – |
| CCOCCOC(=O)/C(C#N)=C(\NC(c1ccccc1)P(=O)(OCC)OCC)SC (stereo not given) | 46.8 | – | 41.2 | – | – | 55.2 | – | – |
| CCOP(=O)(OCC)C(N/C(SC)=C(/C#N)C(=O)OC)c1ccccc1 (stereo not given) | 64.1 | – | 29.6 | – | – | 56.7 | – | – |
| CCOCCOC(=O)/C(C#N)=C(\NC(c1ccccc1)P(=O)(OC(C)C)OC(C)C)SC (stereo not given) | 55.9 | – | 38.4 | – | – | 35.1 | – | – |
| CS/C(NC(c1ccccc1)P(=O)(OC(C)C)OC(C)C)=C(\C#N)C(N)=O (stereo not given) | 5.7 | – | 54.4 | – | – | 28.8 | – | – |
| CCOC(=O)/C(C#N)=C(\NC(c1ccccc1)P(=O)(OC(C)C)OC(C)C)SC (stereo not given) | 37.8 | – | 37.6 | – | – | 42.8 | – | – |
| CCCOP(=O)(OCCC)C(N/C(SC)=C(/C#N)C(N)=O)c1ccccc1 (stereo not given) | 63 | – | 45.8 | – | – | 53.9 | – | – |
| CCCOP(=O)(OCCC)C(N/C(SC)=C(/C#N)C(=O)OC)c1ccccc1 (stereo not given) | 47.1 | – | 44.4 | – | – | 37.7 | – | – |
| CCOP(=O)(OCC)C(N/C(SC)=C(/C#N)C(=O)NCc1ccccc1)c1ccccc1F (stereo not given) | 73.4 | 58.9 | 47.7 | 48.9 | 128 (≈ 260 µM) | 49.9 | 41.2 | 29 |
| CS/C(NC(c1ccccc1)P(=O)(OC(C)C)OC(C)C)=C(\C#N)C(=O)NCc1ccccc1 (stereo not given) | 51.5 | – | 39 | – | – | 52.9 | – | – |
| COC(=O)/C(C#N)=C(\NC(c1ccccc1)P(=O)(OC(C)C)OC(C)C)SC (stereo not given) | 45.7 | – | 40.8 | – | – | 43.3 | – | – |
| CCOP(=O)(OCC)C(N/C(SC)=C(/C#N)C(N)=O)c1ccccc1 (stereo not given) | 60.8 | – | 55.6 | – | – | 54.4 | – | – |
| CCCCOP(=O)(OCCCC)C(N/C(SC)=C(/C#N)C(=O)OCCOCC)c1ccccc1 (stereo not given) | 80.6 | 62 | 44.4 | 53.8 | 87.9 (≈ 171 µM) | 51.8 | 42.8 | 27.8 |
| CCOP(=O)(OCC)C(N/C(SC)=C(/C#N)C(=O)OC)c1ccccc1F (stereo not given) | 92.1 | 69.7 | 44 | 60.6 | 55.3 (≈ 133 µM) | 58.4 | 52.5 | 40.8 |
| CCCOP(=O)(OCCC)C(N/C(SC)=C(/C#N)C(=O)OCCOCC)c1ccccc1 (stereo not given) | 51.5 | – | 43.1 | – | – | 43.2 | – | – |
| CCOP(=O)(OCC)C(N/C(SC)=C(/C#N)C(N)=O)c1ccccc1F (stereo not given) | 70.7 | 49 | 42.8 | 46.2 | 151 (≈ 376 µM) | 25.4 | 35.8 | 26.9 |
